A word on the GI50: it is the concentration giving 50% growth inhibition. A high value points to lower sensitivity of the cells.

Assay type in all cases: functional
The subject of one experiment is A549. The experiment is described as follows: Growth inhibition of human A549/ATCC cells at 10^-5 M after 48 hrs by Sulforhodamine B assay relative to control. The conditions noted are these: A549, 48 h, read-out: GI. The method in brief:
(§1)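 Single-dose screen at 10⁻⁵ M. Cells are preincubated 24 h at 37 °C in 5% CO2, then exposed to the compound, diluted from a DMSO stock into medium with gentamicin, for 48 h. Adherent cells are fixed with cold TCA (final 10%) and suspension cells with TCA (final 16%). Cells are stained with 0.4% SRB in 1% acetic acid and bound dye is read at 515 nm. Percent growth inhibition is taken against control wells and time-zero plates.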
On the technique in general: The SRB assay estimates cell density from bound dye.

For the next experiment, the system named is LOX IMVI. The experiment is described as follows: Growth inhibition of human LOXIMVI cells at 10^-5 M after 48 hrs by Sulforhodamine B assay relative to control. The conditions noted are these: read-out: GI. In outline: as §1
For a further experiment, the system named is ACHN. Briefly: Growth inhibition of human ACHN cells at 10^-5 M after 48 hrs by Sulforhodamine B assay relative to control. The conditions noted are these: read-out: GI. The method in brief:
as §1

The test system of a further experiment is NCI-H460. Briefly: Growth inhibition of human NCI-H460 cells at 10^-5 M after 48 hrs by Sulforhodamine B assay relative to control. The note with it: NCI-H460, 48 h, read-out: GI. The method in brief: (§2)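 Single-dose primary screen at 10⁻⁵ M across 49 lines. Cells were plated 24 h beforehand, with a TCA-fixed time-zero plate, then exposed 48 h at 37 °C, 5% CO2. Cells were fixed with cold TCA, stained with SRB and read at 515 nm. Percent growth was calculated against time-zero and untreated-control absorbances.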

Experiment [1] concerns SN12C. The experiment is described as follows: Growth inhibition of human SN12C cells at 10^-5 M after 48 hrs by Sulforhodamine B assay relative to control. The note with it: read-out: GI. The method in brief: as §2
For the next experiment, the system named is SF-268. Briefly: Growth inhibition of human SF268 cells at 10^-5 M after 48 hrs by Sulforhodamine B assay relative to control. The note with it: SF-268, 48 h, read-out: GI. In outline: as §2
The next experiment has as its system Malme-3M. The experiment is described as follows: Growth inhibition of human MALME-3M cells at 10^-5 M after 48 hrs by Sulforhodamine B assay relative to control. The conditions noted are these: read-out: GI. In outline: as §1
The test system of experiment [2] is SW-620. Briefly: Growth inhibition of human SW620 cells at 10^-5 M after 48 hrs by Sulforhodamine B assay relative to control. The conditions noted are these: SW-620, 48 h, read-out: GI. The method in brief:
as §2

In another experiment the test system is MDA-MB-468. The experiment is described as follows: Growth inhibition of human MDA-MB-468 cells at 10^-5 M after 48 hrs by Sulforhodamine B assay relative to control. The conditions noted are these: MDA-MB-468, 48 h, read-out: GI. The method in brief: as §2
In the next experiment the test system is OVCAR-5. The experiment is described as follows: Growth inhibition of human OVCAR5 cells at 10^-5 M after 48 hrs by Sulforhodamine B assay relative to control. The conditions noted are these: OVCAR-5, 48 h, read-out: GI. In outline: as §2
The subject of a further experiment is MCF7. Briefly: Growth inhibition of human MCF7 cells at 10^-5 M after 48 hrs by Sulforhodamine B assay relative to control. The note with it: MCF7, 48 h, read-out: GI. In outline:
as §1

The subject of experiment [3] is M14. The experiment is described as follows: Growth inhibition of human M14 cells at 10^-5 M after 48 hrs by Sulforhodamine B assay relative to control. The conditions noted are these: M14, 48 h, read-out: GI. The method in brief: as §1
For the next experiment, the system named is OVCAR-8. The experiment is described as follows: Growth inhibition of human OVCAR8 cells at 10^-5 M after 48 hrs by Sulforhodamine B assay relative to control. The conditions noted are these: OVCAR-8, 48 h, read-out: GI. The method in brief:
as §2

Experiment [4] deals with SF-539. Briefly: Growth inhibition of human SF539 cells at 10^-5 M after 48 hrs by Sulforhodamine B assay relative to control. The note with it: SF-539, 48 h, read-out: GI. The method in brief: as §2
The subject of another experiment is HT-29. Briefly: Growth inhibition of human HT-29 cells at 10^-5 M after 48 hrs by Sulforhodamine B assay relative to control. The conditions noted are these: HT-29, 48 h, read-out: GI. In outline: as §1
A further experiment has as its system CCRF-CEM. Briefly: Growth inhibition of human CCRF-CEM cells at 10^-5 M after 48 hrs by Sulforhodamine B assay relative to control. The note with it: read-out: GI. The method in brief:
as §1

The subject of the next experiment is NCI-H23. Briefly: Growth inhibition of human NCI-H23 cells at 10^-5 M after 48 hrs by Sulforhodamine B assay relative to control. The note with it: NCI-H23, 48 h, read-out: GI. The method in brief: as §2
A further experiment has as its system COLO 205. The experiment is described as follows: Growth inhibition of human COLO205 cells after 48 hrs by Sulforhodamine B assay. The note with it: COLO 205, 48 h. The method in brief: (§3)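 Five-concentration SRB assay using 10-fold or ½-log serial dilutions from a DMSO stock. Exposure is 48 h at 37 °C in 5% CO2 after 24 h preincubation. TCA fixation is followed by SRB staining and a reading at 515 nm. Percentage growth is computed from time-zero, control and treated absorbances. GI50 is the concentration where [(Ti−Tz)/(C−Tz)]×100 = 50, read from the plot against log concentration.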

Another experiment relates to UACC-257. The experiment is described as follows: Growth inhibition of human UACC257 cells after 48 hrs by Sulforhodamine B assay. The conditions noted are these: UACC-257, 48 h. The method in brief: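 Five-concentration stage in the […]-cell-line panel, using 10-fold or ½-log serial dilutions made from a DMSO stock (400-fold). Cells were preincubated 24 h at 37 °C, then drug-exposed 48 h. A time-zero plate was fixed with TCA at dosing, adherent cells were fixed with cold TCA (10% final), and protein was stained with SRB, absorbance 515 nm. GI50 was where [(Ti−Tz)/(C−Tz)]×100 = 50, from the percent growth vs log concentration plot, expressed as log10 GI50.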

The test system of a further experiment is RXF 393. The experiment is described as follows: Growth inhibition of human RXF393 cells after 48 hrs by Sulforhodamine B assay. The conditions noted are these: RXF 393, 48 h. In outline:
(§4)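 Cells were preincubated 24 h at 37 °C, 5% CO2, and a time-zero plate was TCA-fixed. Five concentrations were made by serial dilution from a DMSO stock (400-fold the top concentration) and incubated 48 h. Adherent cells were fixed with 10% final TCA and suspension cells with 16%. Plates were stained with 0.4% SRB and read at 515 nm. GI50 is the concentration giving 50% reduction in net protein increase versus control.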

Experiment [5] concerns SF-539. Briefly: Growth inhibition of human SF539 cells after 48 hrs by Sulforhodamine B assay. The note with it: SF-539, 48 h. The method in brief: as §4
Experiment [6] concerns SN12C. Briefly: Growth inhibition of human SN12C cells after 48 hrs by Sulforhodamine B assay. The method in brief: as §4
Experiment [7] deals with M14. The experiment is described as follows: Growth inhibition of human M14 cells after 48 hrs by Sulforhodamine B assay. The note with it: M14, 48 h. The method in brief:
as §3

The test system of another experiment is PC-3. Briefly: Growth inhibition of human PC3 cells after 48 hrs by Sulforhodamine B assay. The conditions noted are these: PC-3, 48 h. In outline:
as §4

In the next experiment the test system is OVCAR-3. Briefly: Growth inhibition of human OVCAR3 cells after 48 hrs by Sulforhodamine B assay. The note with it: OVCAR-3, 48 h. In outline: as §4
In experiment [8] the test system is SW-620. The experiment is described as follows: Growth inhibition of human SW620 cells after 48 hrs by Sulforhodamine B assay. The note with it: SW-620, 48 h. In outline:
as §4

A further experiment concerns HL-60(TB). The experiment is described as follows: Growth inhibition of human HL-60(TB) cells after 48 hrs by Sulforhodamine B assay. The conditions noted are these: HL-60, 48 h. In outline: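 Suspension cells pre-incubated 24 h at 37 °C, 5% CO2 before drug addition, with a time-zero plate fixed then. DMSO stocks diluted in medium with gentamicin to five concentrations (10-fold or ½-log steps); 48 h exposure. Settled cells fixed with TCA (final 16%), stained with SRB, dye dissolved in 10 mM Tris base, read at 515 nm. GI50 solved from [(Ti−Tz)/(C−Tz)]×100 = 50.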

Experiment [9] is described as follows: Growth inhibition of human HCC2998 cells after 48 hrs by Sulforhodamine B assay. The note with it: HCC 2998, 48 h. In outline:
as §3

`Clc1nc(-c2ccncc2)nc2sc3c(c12)CCCCCC3`: the inhibition of growth at 10 µM was -3.56% in the experiment with A549; 5.4% with LOX IMVI; -0.47% with ACHN; -2.59% in the experiment with NCI-H460; 4.53% in the experiment with SN12C [1]; 0.85% in the experiment with SF-268. The inhibition of growth at 10 µM in the experiment on Malme-3M was 7.42%; in the experiment on SW-620 [2], -3.44%; in the experiment on MDA-MB-468 it was 39.6%; with OVCAR-5 it was -5.24%; in the experiment with MCF7 it was 3.18%; in the experiment with M14 [3], -7.52%. The inhibition of growth at 10 µM is -1.87% in the experiment on OVCAR-8; 6.69% in the experiment with SF-539 [4]; -1.58% with HT-29; 23.8% in the experiment with CCRF-CEM; 3.14% with NCI-H23.
Take `c1ccc(-c2nc(N3CCOCC3)c3c4c(sc3n2)CCCCCC4)nc1`: the 50% growth inhibitory concentration (GI50) is 9.33 µM in the experiment on COLO 205; 11 µM with UACC-257; 8.32 µM in the experiment with RXF 393; 12.9 µM with SF-539 [5]; 5.01 µM with SN12C [6]; 4.17 µM with M14 [7]. The GI50 was 2.69 µM in the experiment with PC-3; 4.57 µM in the experiment on OVCAR-3; 8.91 µM with SW-620 [8]; 4.47 µM in the experiment on HL-60(TB); 6.92 µM in [9].
For the compound `CN1CCN(c2nc(-c3ccncc3)nc3sc4c(c23)CCCCCC4)CC1`, the GI50 in the experiment with COLO 205 was 4.9 µM; in the experiment with UACC-257, 10.7 µM; with RXF 393, 4.07 µM; with SF-539 [5], 8.32 µM; with SN12C [6] it was 5.62 µM; in the experiment on M14 [7], 5.37 µM. Besides, the GI50 was 4.68 µM with PC-3; 13.5 µM in the experiment on OVCAR-3; 12 µM in the experiment with SW-620 [8]; 12.6 µM with HL-60(TB); 3.89 µM in [9].
Turning to `O=c1[nH]c(-c2ccncc2)nc2sc3c(c12)CCCCCC3`, the GI50 with COLO 205, in the experiment with UACC-257, in the experiment with RXF 393, in the experiment on SF-539 [5], in the experiment with SN12C [6] and with M14 [7] was above 100 µM in each case. The GI50 (with PC-3; in the experiment on OVCAR-3; in the experiment with SW-620 [8]; with HL-60(TB); in experiment [9]) was above 100 µM throughout.

The values are drawn from ChEMBL document CHEMBL2375304, “Synthesis and anticancer activity of novel 2-pyridyl hexahyrocyclooctathieno[2,3-d]pyrimidine derivatives” (2013).
